# Activity calls are given as the source filed them. The calls are words filed in the database; no cut-off is given here.
# Assays:
# Assay type in all cases: functional, organism-based
# [1] = test system: Cunninghamella bertholletiae; assay: Antifungal activity against Cunninghamella bertholletiae UTHSC 04-2581 infected in neutropenic OF1 mouse assessed as decreased fungal load in kidney at 0.8 mg/kg, iv qd administered 1 day post infection measured after 4 to 5 days relative to untreated control; design: dose 0.8 mg/kg
# Outline: (§1)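 Neutropenic male OF1 mice (cyclophosphamide 200 mg/kg i.p. plus 5-fluorouracil 150 mg/kg i.v., day −1) were given 1 × 10⁴ CFU sporangiospores i.v. in 0.2 ml saline. Treatment from 24 h: 0.8 mg/kg i.v. or oral doses once daily; 10 mice per group. Killed at day 5 (day 4 if moribund). About half of brain, lungs and kidneys homogenized in saline; 10-fold dilutions plated on PDA for 24 h at 35°C; log₁₀ CFU/g tissue.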
# [2] = test system: Cunninghamella bertholletiae; assay: Antifungal activity against Cunninghamella bertholletiae FMR 9598 infected in neutropenic OF1 mouse assessed as increase in mouse survival rate at 0.8 mg/kg, iv qd administered 1 day after infection for 7 days relative to untreated control; design: dose 0.8 mg/kg
# Outline: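 Male OF1 mice (~30 g) were made neutropenic with cyclophosphamide 200 mg/kg i.p. plus 5-fluorouracil 150 mg/kg i.v. 1 day before challenge. Challenge was 1 × 10⁴ CFU sporangiospores in 0.2 ml saline via the lateral tail vein. Mice got ceftazidime 5 mg/day s.c. on days 1–7. Dosing started 24 h post-challenge for 7 days. There were 10 mice/group, observed daily for 20 days. Kaplan-Meier analysis with log-rank test.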
# [3] = test system: Cunninghamella bertholletiae; assay: Antifungal activity against Cunninghamella bertholletiae UTHSC 04-2581 infected in neutropenic OF1 mouse assessed as decreased fungal load in brain at 60 mg/kg, po qd administered 1 day post infection measured after 4 to 5 days relative to untreated control; design: dose 60 mg/kg; outline: as §1
# [4] = test system: Cunninghamella bertholletiae; assay: Antifungal activity against Cunninghamella bertholletiae UTHSC 06-1945 infected in neutropenic OF1 mouse assessed as increase in mouse survival rate at 60 mg/kg, po qd administered 1 day after infection; design: dose 60 mg/kg
# Outline: (§2)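 Male OF1 mice, about 30 g, made neutropenic with cyclophosphamide 200 mg/kg i.p. plus 5-fluorouracil 150 mg/kg i.v. 1 day before challenge. Infected i.v. via the lateral tail vein with 1 × 10⁴ CFU of hemacytometer-counted sporangiospores in 0.2 ml saline. Ceftazidime 5 mg/day s.c. on days 1–7. Oral treatment started 24 h after challenge; 10 mice per group; checked daily for 20 days; Kaplan-Meier mean survival time, log-rank test.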
# [5] = test system: Cunninghamella bertholletiae; assay: Antifungal activity against Cunninghamella bertholletiae FMR 9598 infected in neutropenic OF1 mouse assessed as increase in mouse survival rate at 60 mg/kg, po qd administered 1 day after infection for 7 days relative to untreated control; design: dose 60 mg/kg; outline: as §2
# [6] = test system: Cunninghamella bertholletiae; assay: Antifungal activity against Cunninghamella bertholletiae UTSCH 05-2275 infected in diabetic OF1 mouse assessed as decreased fungal load in brain at 80 mg/kg, po qd administered 1 day post infection measured after 4 to 5 days relative to untreated control; design: dose 80 mg/kg
# Outline: (§3)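 Diabetic male OF1 mice (streptozocin 210 mg/kg i.p.; glucose above 250 mg/dl) were challenged i.v. with 1 × 10⁵ CFU sporangiospores. Oral once-daily dosing from day 1 for 7 days; 10 mice per group. Killed at day 5 (day 4 if moribund). About half of each organ homogenized in saline; serial 10-fold dilutions plated on PDA for 24 h at 35°C; log₁₀ CFU/g tissue.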
# [7] = test system: Cunninghamella bertholletiae; assay: Antifungal activity against Cunninghamella bertholletiae UTSCH 05-2275 infected in diabetic OF1 mouse assessed as decreased fungal load in kidney at 40 mg/kg, po qd administered 1 day post infection measured after 4 to 5 days relative to untreated control; design: dose 40 mg/kg; outline: as §3
# [8] = test system: Cunninghamella bertholletiae; assay: Antifungal activity against Cunninghamella bertholletiae UTSCH 05-2275 infected in diabetic OF1 mouse assessed as decreased fungal load in brain at 40 mg/kg, po qd administered 1 day post infection measured after 4 to 5 days relative to untreated control; design: dose 40 mg/kg; outline: as §3
# [9] = test system: Cunninghamella bertholletiae; assay: Antifungal activity against Cunninghamella bertholletiae UTHSC 05-2275 infected in diabetic OF1 mouse assessed as increase in mouse survival rate at 40 mg/kg, po qd administered 1 day after infection for 7 days relative to untreated control; design: dose 40 mg/kg
# Outline: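 Male OF1 mice made diabetic with streptozocin 210 mg/kg i.p.; blood glucose above 250 mg/dl at day 10 required. Infected i.v. via the tail vein with 1 × 10⁵ CFU sporangiospores in 0.2 ml saline. Ceftazidime 5 mg/day s.c. on days 1–7. Oral once-daily treatment from day 1 for 7 days; 10 mice per group; followed for 20 days; Kaplan-Meier mean survival time, log-rank test.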
Structure (SMILES),Activity [1],Activity [2],Activity [3],Activity [4],Activity [5],Activity [6],Activity [7],Activity [8],Activity [9]
C[C@@H]1[C@H](O)[C@@H](C)/C=C/C=C/C=C/C=C/C=C/C=C/C=C/[C@H](O[C@@H]2O[C@H](C)[C@@H](O)[C@H](N)[C@@H]2O)C[C@@H]2O[C@](O)(C[C@@H](O)C[C@@H](O)[C@H](O)CC[C@@H](O)C[C@@H](O)CC(=O)O[C@H]1C)C[C@H](O)[C@H]2C(=O)O [AMPHOTERICIN B],Active,inactive,–,–,–,–,–,–,–
CC[C@@H]([C@H](C)O)n1ncn(-c2ccc(N3CCN(c4ccc(OC[C@@H]5CO[C@@](Cn6cncn6)(c6ccc(F)cc6F)C5)cc4)CC3)cc2)c1=O [POSACONAZOLE],–,–,Active,Active,Active,Active,Active,inactive,Active
